Results: ChEMBL document CHEMBL1687792, “vanM, a new glycopeptide resistance gene cluster found in Enterococcus faecium” (2010)
Values after ≈ are worked out from the molar mass of the structure shown. Active and inactive are the calls of the source. The rule behind the calls is not given here.

Tests used:
Enterococcus faecium [1] = test: Antimicrobial activity against rifampin-, fusidic acid-resistant Enterococcus faecium BM-4105 by Etest; assay type: functional
Method in brief: (§1)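 MIC by Etest on Mueller-Hinton agar, run per manufacturer's instructions and interpreted by CLSI recommendations. Same method for donor, recipient (BM4105RF, Fusr Rifr) and transconjugants. Transconjugants came from filter mating and were selected on BHI agar with rifampin (100 μg/ml) or fusidic acid (10 μg/ml) plus vancomycin (10 μg/ml).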

Enterococcus faecium [2] = test: Antimicrobial activity against Enterococcus faecium BM-0661 transconjugant by Etest; assay type: functional; method in brief: as §1
Enterococcus faecalis = test: Induction of VanM gene cluster in glycopeptide-resistant Enterococcus […] isolate HS0661 harboring MLST sequence type ST78 and pulsotype C expressing vanM gene cluster isolated from exudate of patient assessed as UDP-MurNAc-tetrapeptide-D-lactate at 50 ug/mL by LC-MS method; assay type: functional, organism-based
Method in brief: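 Efm-HS0661 was grown in BHI broth to OD650 0.4, then exposed to glycopeptide at 50 μg/ml for a further 120 min. Peptidoglycan precursors were extracted and separated on a C18 column at 30 μl/min using a linear gradient over 18 min. Eluent A was 10 mM ammonium acetate, pH 5; eluent B was 2% acetonitrile in the same buffer. Precursors were identified by MS from fragments at m/z 562 and 747.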

Enterococcus faecium [3] = test: Antimicrobial activity against glycopeptide-resistant Enterococcus faecium isolate HS0761 harboring MLST sequence type ST78 and pulsotype C expressing vanM gene cluster isolated from urine of patient by Etest
Enterococcus faecium [4] = test: Antimicrobial activity against glycopeptide-resistant Enterococcus faecium isolate HS0847 harboring MLST sequence type ST78 and pulsotype E expressing vanM gene cluster isolated from urine of patient by Etest
Enterococcus faecium [5] = test: Antimicrobial activity against glycopeptide-resistant Enterococcus faecium isolate HS05417 harboring MLST sequence type ST17 and pulsotype A expressing vanA gene cluster isolated from urine of patient by Etest
Enterococcus faecium [6] = test: Antimicrobial activity against glycopeptide-resistant Enterococcus faecium isolate HS05446 harboring MLST sequence type ST17 and pulsotype B expressing vanA gene cluster isolated from urine of patient by Etest
Enterococcus faecium [7] = test: Antimicrobial activity against glycopeptide-resistant Enterococcus faecium isolate HS06188 harboring MLST sequence type ST78 and pulsotype A expressing vanA gene cluster isolated from urine of patient by Etest
Enterococcus faecium [8] = test: Antimicrobial activity against glycopeptide-resistant Enterococcus faecium isolate HS07261 harboring MLST sequence type ST78 and pulsotype D expressing vanM gene cluster isolated from urine of patient by Etest
Enterococcus faecium [9] = test: Antimicrobial activity against glycopeptide-resistant Enterococcus faecium isolate HS08369 harboring MLST sequence type ST18 and pulsotype G expressing vanM gene cluster isolated from urine of patient by Etest
Enterococcus faecium [10] = test: Antimicrobial activity against glycopeptide-resistant Enterococcus faecium isolate HS0649 harboring MLST sequence type ST17 and pulsotype B expressing vanA gene cluster isolated from exudate of patient by Etest
Enterococcus faecium [11] = test: Antimicrobial activity against glycopeptide-resistant Enterococcus faecium isolate HS0661 harboring MLST sequence type ST78 and pulsotype C expressing vanM gene cluster isolated from exudate of patient by Etest
Enterococcus faecium [12] = test: Antimicrobial activity against glycopeptide-resistant Enterococcus faecium isolate HS08257 harboring MLST sequence type ST341 and pulsotype F expressing vanM gene cluster isolated from urine of patient by Etest

Compound	MIC (Enterococcus faecium [1])	MIC (Enterococcus faecium [2])	Activity (Enterococcus faecalis)	MIC (Enterococcus faecium [3])	MIC (Enterococcus faecium [4])	MIC (Enterococcus faecium [5])	MIC (Enterococcus faecium [6])	MIC (Enterococcus faecium [7])	MIC (Enterococcus faecium [8])	MIC (Enterococcus faecium [9])	MIC (Enterococcus faecium [10])	MIC (Enterococcus faecium [11])	MIC (Enterococcus faecium [12])
CN[C@H](CC(C)C)C(=O)N[C@H]1C(=O)N[C@@H](CC(N)=O)C(=O)N[C@H]2C(=O)N[C@H]3C(=O)N[C@H](C(=O)N[C@H](C(=O)O)c4cc(O)cc(O)c4-c4cc3ccc4O)[C@H](O)c3ccc(c(Cl)c3)Oc3cc2cc(c3O[C@@H]2O[C@H](CO)[C@@H](O)[C@H](O)[C@H]2O[C@H]2C[C@](C)(N)[C@H](O)[C@H](C)O2)Oc2ccc(cc2Cl)[C@H]1O [VANCOMYCIN]	0.75 µg/mL (≈ 0.518 µM)	> 256 µg/mL	Active	> 256 µg/mL	> 256 µg/mL	> 256 µg/mL	> 256 µg/mL	> 256 µg/mL	> 256 µg/mL	> 256 µg/mL	> 256 µg/mL	> 256 µg/mL	> 256 µg/mL
C[C@H]1c2cccc(O)c2C(=O)C2=C(O)[C@]3(O)C(=O)C(C(N)=O)=C(O)[C@@H](N(C)C)[C@@H]3[C@@H](O)[C@@H]21.O [DOXYCYCLINE]	0.094 µg/mL	0.094 µg/mL	–	0.125 µg/mL	0.094 µg/mL	0.19 µg/mL	6 µg/mL	0.125 µg/mL	0.19 µg/mL	32 µg/mL	6 µg/mL	0.125 µg/mL	0.19 µg/mL
CC(=O)NC[C@H]1CN(c2ccc(N3CCOCC3)c(F)c2)C(=O)O1 [LINEZOLID]	1.5 µg/mL (≈ 4.45 µM)	1 µg/mL (≈ 2.96 µM)	–	1.5 µg/mL (≈ 4.45 µM)	–	1.5 µg/mL (≈ 4.45 µM)	1.5 µg/mL (≈ 4.45 µM)	1.5 µg/mL (≈ 4.45 µM)	1.5 µg/mL (≈ 4.45 µM)	–	1.5 µg/mL (≈ 4.45 µM)	1.5 µg/mL (≈ 4.45 µM)	–
CO[C@H]1/C=C/O[C@@]2(C)Oc3c(C)c(O)c4c(O)c(c(/C=N/N5CCN(C)CC5)c(O)c4c3C2=O)NC(=O)/C(C)=C\C=C\[C@H](C)[C@H](O)[C@@H](C)[C@@H](O)[C@@H](C)[C@H](OC(C)=O)[C@@H]1C [RIFAMPIN]	> 32 µg/mL	> 32 µg/mL	–	3 µg/mL (≈ 3.65 µM)	> 32 µg/mL	0.25 µg/mL (≈ 0.304 µM)	4 µg/mL (≈ 4.86 µM)	0.19 µg/mL (≈ 0.231 µM)	> 32 µg/mL	16 µg/mL (≈ 19.4 µM)	4 µg/mL (≈ 4.86 µM)	4 µg/mL (≈ 4.86 µM)	8 µg/mL (≈ 9.72 µM)
O=C1CN(/N=C/c2ccc([N+](=O)[O-])o2)C(=O)N1 [NITROFURANTOIN]	16 µg/mL (≈ 67.2 µM)	16 µg/mL (≈ 67.2 µM)	–	64 µg/mL (≈ 269 µM)	64 µg/mL (≈ 269 µM)	128 µg/mL (≈ 537 µM)	16 µg/mL (≈ 67.2 µM)	128 µg/mL (≈ 537 µM)	128 µg/mL (≈ 537 µM)	32 µg/mL (≈ 134 µM)	> 512 µg/mL	64 µg/mL (≈ 269 µM)	196 µg/mL (≈ 823 µM)
